Here are results for twelve compounds from ChEMBL document CHEMBL1121404, “Synthesis and study of conformationally defined enantiomers of local anesthetics and conformationally defined enantiomers of fluorescent dyes designed to label electrically excitable membranes” (1980).

In assay [1] the test system is Majidae. Kind of assay: The compound was tested for optical responses recorded from spider crab walking leg nerve bundles upon staining. The format is functional. The procedure, abridged: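 Nerve bundles stained 30 min in Tris-buffered artificial sea water (pH 8) with 25-50 nM dye, poorly soluble dyes first dissolved in 0.1 mL 95% EtOH per 100 mL; excitation with 365 ± 10 nm light from xenon-mercury lamp; time-averaged fluorescence recorded with extracellular compound action potential; ΔI/I (excitation-linked change over resting intensity); mean ± SE of 2-8 experiments.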

Assay [2] has as its system Majidae. Put plainly: The compound was tested for its ability to block the excitability of spider crab walking leg nerve bundles, peak action potential amplitude, recorded by a pair of external Ag-AgCl electrodes. Type of assay: functional. The procedure, abridged:
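Libinia emarginata claw/walking-leg nerve bundles; compound applied in external bath at 1 mM for 20 min in physiological saline (416 mM NaCl, 10 mM KCl, 11 mM CaCl2, 55 mM MgCl2, 2.5 mM NaHCO3, pH 8.0); 0.4-ms threshold pulses; 18-20 °C; % decrease in peak compound action potential amplitude via external Ag-AgCl electrodes; mean ± SE of 4-6 experiments.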

Assay [3] concerns Majidae. Kind of assay: The compound was tested for its ability to block the excitability of spider crab walking leg nerve bundles, the peak action potential amplitude, upon washing in physiological saline for 20 minutes. The format is functional, organism-based. In a few lines:
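Spider crab (Libinia emarginata) nerve bundles exposed to 1 mM compound in bath for 20 min, then washed 20 min in physiological saline (pH 8.0); stimulation with 0.4-ms threshold pulses at 18-20 °C; value is percent recovery of peak compound action potential amplitude relative to control; mean ± SE of 4-6 experiments.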

Compound `C[C@H](Cc1ccccc1)NC(=O)c1cccc2c(N(C)C)cccc12` registered a Delta I/I in the assay with Majidae [1] of 0.00035. In turn, `C[C@H](Cc1ccc([N+](=O)[O-])cc1)N(C)C` gave a Decrease in the assay on Majidae [2] of 93%. In addition, the Recovery with Majidae [3] was determined as 46%.

For the compound `C[C@@H](Cc1ccccc1)NC(=O)c1cccc2c(N(C)C)cccc12`, the Delta I/I in the assay with Majidae [1] worked out at 0.00038.

In turn, `C[C@@H](Cc1ccccc1)NS(=O)(=O)c1cccc2c(N(C)C)cccc12` yielded a Delta I/I with Majidae [1] of 7e-05. The compound `C[C@@H](Cc1ccc([N+](=O)[O-])cc1)N(C)C` returned a Decrease in the assay on Majidae [2] of 84%. Also, the Recovery in the assay on Majidae [3] was 35%. In the case of `CN(C)c1cccc2c(C(=O)N[C@H](CO)Cc3ccccc3)cccc12`, the Delta I/I in the assay on Majidae [1] stood at 0.00024.

For `CN(C)c1cccc2c(S(=O)(=O)N[C@@H](CO)Cc3ccccc3)cccc12`, the Delta I/I in the assay with Majidae [1] amounted to 0.00015. The compound `C[C@H](Cc1ccccc1)NS(=O)(=O)c1cccc2c(N(C)C)cccc12` yielded a Delta I/I with Majidae [1] of 8.5e-05. Same read-out and setting: the result for `CN(C)c1cccc2c(S(=O)(=O)N[C@H](CO)Cc3ccccc3)cccc12` reads 0.00018.

Turning to `CN(C)c1cccc2c(C(=O)N[C@@H](CO)Cc3ccccc3)cccc12`, the Delta I/I with Majidae [1] was determined as 0.00025. In the assay with Majidae [2], `C[C@H](Cc1ccc(N)cc1)N(C)C` gave a Decrease of 28%. In the assay with Majidae [3], the Recovery was determined as 100%. In the assay with Majidae [2], `C[C@@H](Cc1ccc(N)cc1)N(C)C` registered a Decrease of 33%. Moreover, the Recovery with Majidae [3] stood at 100%.
